# According to ChEMBL document CHEMBL5303300, “EUbOPEN Chemogenomics Library - Multiplex” (2023):
# Several values for one entry are separate records, joined by “and”; a condition that tells them apart may be missing. Equal entries are not always repeated.
# Key:
# Fibroblast = assay: Multiplex assay against human fibroblast; type: toxicity, cell-based; conditions: number of replicates 2
# Summary of the method: (§1)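 Live cells were stained at seeding with Hoechst33342, BioTracker Green Microtubule Cytoskeleton Dye, MitoTracker Red and Annexin V Alexa Fluor 680. Following compound addition, they were imaged on a CQ1 microscope at 37°C and 5% CO2 and gated by CellPathfinder machine learning into Hoechst high-intensity objects or normal cells, with normal cells split into healthy, pyknosed or fragmented nuclei and pyknosed cells into mitotic or apoptotic. Tubulin, mitochondrial-mass and membrane-permeability phenotypes are per cents of healthy-nucleus cells.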
# HEK-293T = assay: Multiplex assay against HEK293T; type: toxicity, cell-based; conditions: human, number of replicates 2; summary of the method: as §1
# [1] = 12 h, 1 µM, compound concentration 1 uM
# [2] = 12 h, 10 µM, compound concentration 10 uM
# [3] = 24 h, 1 µM, compound concentration 1 uM
# [4] = 24 h, 10 µM, compound concentration 10 uM
# [5] = 48 h, 1 µM, compound concentration 1 uM
# [6] = 48 h, 10 µM, compound concentration 10 uM
smiles,measurement,setting,value
CN1CCN(c2ccc(-n3cc(-c4ccncc4OCC4CCNCC4)cn3)cc2)CC1,Population Apoptotic (%),Fibroblast; [1],44%
same,Population Fragmented Nuclei (%),Fibroblast; [1],13% and 12%
same,Population Healthy Nuclei (%),Fibroblast; [1],58% and 71%
same,Population Hoechst High Intensity Objects (%),Fibroblast; [1],0%
same,Population Membrane Permeable-Phenotype (%),Fibroblast; [1],3% and 8%
same,Population Mitochondria Different-Phenotype (%),Fibroblast; [1],2% and 0%
same,Population Mitotic Cells (%),Fibroblast; [1],55%
same,Population Normal (%),Fibroblast; [1],100%
same,Population Pyknosed Nuclei (%),Fibroblast; [1],27% and 16%
same,Population Tubulin-Different-Phenotype (%),Fibroblast; [1],15% and 14%
same,Total Cell Count,Fibroblast; [1],131 and 173
same,Population Apoptotic (%),Fibroblast; [2],38% and 75%
same,Population Fragmented Nuclei (%),Fibroblast; [2],13% and 25%
same,Population Healthy Nuclei (%),Fibroblast; [2],72% and 63%
same,Population Hoechst High Intensity Objects (%),Fibroblast; [2],0%
same,Population Membrane Permeable-Phenotype (%),Fibroblast; [2],2% and 4%
same,Population Mitochondria Different-Phenotype (%),Fibroblast; [2],1% and 3%
same,Population Mitotic Cells (%),Fibroblast; [2],61% and 25%
same,Population Normal (%),Fibroblast; [2],100%
same,Population Pyknosed Nuclei (%),Fibroblast; [2],14% and 10%
same,Population Tubulin-Different-Phenotype (%),Fibroblast; [2],34% and 31%
same,Total Cell Count,Fibroblast; [2],179 and 182
same,Population Apoptotic (%),Fibroblast; [3],56% and 48%
same,Population Fragmented Nuclei (%),Fibroblast; [3],13% and 14%
same,Population Healthy Nuclei (%),Fibroblast; [3],58% and 68%
same,Population Hoechst High Intensity Objects (%),Fibroblast; [3],0%
same,Population Membrane Permeable-Phenotype (%),Fibroblast; [3],7% and 9%
same,Population Mitochondria Different-Phenotype (%),Fibroblast; [3],2% and 1%
same,Population Mitotic Cells (%),Fibroblast; [3],43% and 51%
same,Population Normal (%),Fibroblast; [3],100%
same,Population Pyknosed Nuclei (%),Fibroblast; [3],28% and 17%
same,Population Tubulin-Different-Phenotype (%),Fibroblast; [3],17% and 13%
same,Total Cell Count,Fibroblast; [3],131 and 178
same,Population Apoptotic (%),Fibroblast; [4],39% and 47%
same,Population Fragmented Nuclei (%),Fibroblast; [4],20% and 26%
same,Population Healthy Nuclei (%),Fibroblast; [4],65% and 61%
same,Population Hoechst High Intensity Objects (%),Fibroblast; [4],0%
same,Population Membrane Permeable-Phenotype (%),Fibroblast; [4],8% and 5%
same,Population Mitochondria Different-Phenotype (%),Fibroblast; [4],7% and 13%
same,Population Mitotic Cells (%),Fibroblast; [4],60% and 52%
same,Population Normal (%),Fibroblast; [4],100%
same,Population Pyknosed Nuclei (%),Fibroblast; [4],14% and 11%
same,Population Tubulin-Different-Phenotype (%),Fibroblast; [4],52% and 44%
same,Total Cell Count,Fibroblast; [4],189 and 192
same,Population Apoptotic (%),Fibroblast; [5],75% and 66%
same,Population Fragmented Nuclei (%),Fibroblast; [5],21% and 16%
same,Population Healthy Nuclei (%),Fibroblast; [5],61% and 72%
same,Population Hoechst High Intensity Objects (%),Fibroblast; [5],0%
same,Population Membrane Permeable-Phenotype (%),Fibroblast; [5],10% and 4%
same,Population Mitochondria Different-Phenotype (%),Fibroblast; [5],1% and 0%
same,Population Mitotic Cells (%),Fibroblast; [5],25% and 33%
same,Population Normal (%),Fibroblast; [5],100%
same,Population Pyknosed Nuclei (%),Fibroblast; [5],16% and 10%
same,Population Tubulin-Different-Phenotype (%),Fibroblast; [5],17% and 10%
same,Total Cell Count,Fibroblast; [5],142 and 191
same,Population Apoptotic (%),Fibroblast; [6],76% and 73%
same,Population Fragmented Nuclei (%),Fibroblast; [6],31% and 30%
same,Population Healthy Nuclei (%),Fibroblast; [6],54% and 61%
same,Population Hoechst High Intensity Objects (%),Fibroblast; [6],0%
same,Population Membrane Permeable-Phenotype (%),Fibroblast; [6],2% and 4%
same,Population Mitochondria Different-Phenotype (%),Fibroblast; [6],11% and 13%
same,Population Mitotic Cells (%),Fibroblast; [6],23% and 26%
same,Population Normal (%),Fibroblast; [6],99% and 100%
same,Population Pyknosed Nuclei (%),Fibroblast; [6],14% and 7%
same,Population Tubulin-Different-Phenotype (%),Fibroblast; [6],59% and 48%
same,Total Cell Count,Fibroblast; [6],212 and 189
same,Population Apoptotic (%),HEK-293T; [1],50% and 48%
same,Population Fragmented Nuclei (%),HEK-293T; [1],4% and 3%
same,Population Healthy Nuclei (%),HEK-293T; [1],86% and 85%
same,Population Hoechst High Intensity Objects (%),HEK-293T; [1],7% and 5%
same,Population Membrane Permeable-Phenotype (%),HEK-293T; [1],4% and 2%
same,Population Mitochondria Different-Phenotype (%),HEK-293T; [1],9% and 10%
same,Population Mitotic Cells (%),HEK-293T; [1],50% and 51%
same,Population Normal (%),HEK-293T; [1],92% and 94%
same,Population Pyknosed Nuclei (%),HEK-293T; [1],9% and 11%
same,Population Tubulin-Different-Phenotype (%),HEK-293T; [1],38%
same,Total Cell Count,HEK-293T; [1],587 and 556
same,Population Apoptotic (%),HEK-293T; [2],88% and 66%
same,Population Fragmented Nuclei (%),HEK-293T; [2],1%
same,Population Healthy Nuclei (%),HEK-293T; [2],94% and 95%
same,Population Hoechst High Intensity Objects (%),HEK-293T; [2],3% and 5%
same,Population Membrane Permeable-Phenotype (%),HEK-293T; [2],4% and 6%
same,Population Mitochondria Different-Phenotype (%),HEK-293T; [2],28% and 17%
same,Population Mitotic Cells (%),HEK-293T; [2],11% and 33%
same,Population Normal (%),HEK-293T; [2],96% and 94%
same,Population Pyknosed Nuclei (%),HEK-293T; [2],3% and 2%
same,Population Tubulin-Different-Phenotype (%),HEK-293T; [2],71% and 76%
same,Total Cell Count,HEK-293T; [2],452 and 604
same,Population Apoptotic (%),HEK-293T; [3],29% and 50%
same,Population Fragmented Nuclei (%),HEK-293T; [3],6% and 7%
same,Population Healthy Nuclei (%),HEK-293T; [3],84% and 83%
same,Population Hoechst High Intensity Objects (%),HEK-293T; [3],8% and 7%
same,Population Membrane Permeable-Phenotype (%),HEK-293T; [3],3% and 1%
